Legend:
[1] = tested on: Liver; assay: Biodistribution in Sprague-Dawley rat liver assessed per gram of tissue at 1 MBq, iv after 0.25 hrs; assay type: ADME, organism-based; conditions: in vivo
How it was run: (§1)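 Male SD rats aged 8-10 weeks got 1 MBq [18F]tracer by tail vein in 0.1 mL. Groups of n = 4 were killed (CO2, then cervical fracture) at 0.25, 0.5, 1 and 4 h. Organs were weighed and gamma counted against a diluted standard of the injectate. Results are %ID per gram wet tissue, mean with standard deviation.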

[2] = Biodistribution in Sprague-Dawley rat testis assessed per gram of tissue at 1 MBq, iv after 1 hr; assay type: ADME, organism-based; conditions: in vivo; how it was run: as §1
[3] = tested on: Femur; assay: Biodistribution in Sprague-Dawley rat femur at 1 MBq, iv after 4 hrs; assay type: ADME, organism-based; conditions: in vivo; how it was run: as §1
[4] = tested on: Heart; assay: Biodistribution in Sprague-Dawley rat heart assessed per gram of tissue at 1 MBq, iv after 1 hr; assay type: ADME, organism-based; conditions: in vivo; how it was run: as §1
[5] = tested on: Kidney; assay: Biodistribution in Sprague-Dawley rat kidney assessed per gram of tissue at 1 MBq, iv after 1 hr; assay type: ADME, organism-based; conditions: in vivo; how it was run: as §1
[6] = tested on: Adrenal; assay: Biodistribution in Sprague-Dawley rat adrenals assessed per gram of tissue at 1 MBq, iv after 0.5 hrs; assay type: ADME, organism-based, Adrenal tissue; conditions: in vivo; how it was run: as §1
[7] = Metabolic stability in Sprague-Dawley rat frontal cortex assessed as drug remaining at 30 MBq after 4 hrs by Radio-HPLC analysis; assay type: ADME, tissue-based; conditions: read-out: Stability
How it was run: (§2)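 Rats received 30 MBq tracer and were sampled at 0.25, 0.5, 1 and 4 h. Plasma was diluted with water containing unlabeled carrier and KF and injected directly. Frontal cortex or olfactory bulb was sonicated in acetonitrile/water 1:1 with carrier and KF, centrifuged, and the supernatant diluted. Radio-HPLC used a precolumn switched to C18 with a CH3CN/0.05 M sodium acetate pH 5.5 gradient. Result is % parent remaining.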

[8] = tested on: Lung; assay: Biodistribution in Sprague-Dawley rat lungs assessed per gram of tissue at 1 MBq, iv after 0.5 hrs; assay type: ADME, organism-based; conditions: in vivo; how it was run: as §1
[9] = Metabolic stability in Sprague-Dawley rat olfactory bulb assessed as drug remaining at 30 MBq after 4 hrs by Radio-HPLC analysis; assay type: ADME, tissue-based; conditions: read-out: Stability; how it was run: as §2
[10] = Ratio of drug level in olfactory bulb to blood in Sprague-Dawley rat at 1 MBq, iv; assay type: ADME
How it was run: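 Same rat biodistribution as above: 1 MBq iv by tail vein, n = 4 per time point, 0.25-4 h, gamma counting as %ID/g. Ratio is the olfactory bulb radioactivity concentration divided by the blood concentration at each time.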

[11] = Metabolic stability in Sprague-Dawley rat frontal cortex assessed as drug remaining at 30 MBq after 0.25 hrs by Radio-HPLC analysis; assay type: ADME, tissue-based; conditions: read-out: Stability; how it was run: as §2
[12] = tested on: Lung; assay: Biodistribution in Sprague-Dawley rat lungs assessed per gram of tissue at 1 MBq, iv after 0.25 hrs; assay type: ADME, organism-based; conditions: in vivo; how it was run: as §1
[13] = tested on: Adrenal; assay: Biodistribution in Sprague-Dawley rat adrenals assessed per gram of tissue at 1 MBq, iv after 1 hr; assay type: ADME, organism-based, Adrenal tissue; conditions: in vivo; how it was run: as §1
[14] = Biodistribution in Sprague-Dawley rat testis assessed per gram of tissue at 1 MBq, iv after 0.25 hrs; assay type: ADME, organism-based; conditions: in vivo; how it was run: as §1
[15] = tested on: Spleen; assay: Biodistribution in Sprague-Dawley rat spleen assessed per gram of tissue at 1 MBq, iv after 4 hrs; assay type: ADME, organism-based; conditions: in vivo; how it was run: as §1
[16] = tested on: Spleen; assay: Biodistribution in Sprague-Dawley rat spleen assessed per gram of tissue at 1 MBq, iv after 1 hr; assay type: ADME, organism-based; conditions: in vivo; how it was run: as §1
[17] = tested on: Femur; assay: Biodistribution in Sprague-Dawley rat femur at 1 MBq, iv after 0.25 hrs; assay type: ADME, organism-based; conditions: in vivo; how it was run: as §1
[18] = Biodistribution in Sprague-Dawley rat testis assessed per gram of tissue at 1 MBq, iv after 4 hrs; assay type: ADME, organism-based; conditions: in vivo; how it was run: as §1
[19] = Metabolic stability in Sprague-Dawley rat olfactory bulb assessed as drug remaining at 30 MBq after 0.25 hrs by Radio-HPLC analysis; assay type: ADME, tissue-based; conditions: read-out: Stability; how it was run: as §2
[20] = tested on: Liver; assay: Biodistribution in Sprague-Dawley rat liver assessed per gram of tissue at 1 MBq, iv after 1 hr; assay type: ADME, organism-based; conditions: in vivo; how it was run: as §1
[21] = tested on: Kidney; assay: Biodistribution in Sprague-Dawley rat kidney assessed per gram of tissue at 1 MBq, iv after 0.25 hrs; assay type: ADME, organism-based; conditions: in vivo; how it was run: as §1
[22] = Biodistribution in Sprague-Dawley rat testis assessed per gram of tissue at 1 MBq, iv after 0.5 hrs; assay type: ADME, organism-based; conditions: in vivo; how it was run: as §1
[23] = tested on: Heart; assay: Biodistribution in Sprague-Dawley rat heart assessed per gram of tissue at 1 MBq, iv after 4 hrs; assay type: ADME, organism-based; conditions: in vivo; how it was run: as §1
[24] = tested on: Spleen; assay: Biodistribution in Sprague-Dawley rat spleen assessed per gram of tissue at 1 MBq, iv after 0.5 hrs; assay type: ADME, organism-based; conditions: in vivo; how it was run: as §1
[25] = tested on: Lung; assay: Biodistribution in Sprague-Dawley rat lungs assessed per gram of tissue at 1 MBq, iv after 4 hrs; assay type: ADME, organism-based; conditions: in vivo; how it was run: as §1
[26] = tested on: Liver; assay: Biodistribution in Sprague-Dawley rat liver assessed per gram of tissue at 1 MBq, iv after 0.5 hrs; assay type: ADME, organism-based; conditions: in vivo; how it was run: as §1
[27] = tested on: Spleen; assay: Biodistribution in Sprague-Dawley rat spleen assessed per gram of tissue at 1 MBq, iv after 0.25 hrs; assay type: ADME, organism-based; conditions: in vivo; how it was run: as §1
[28] = tested on: Adrenal; assay: Biodistribution in Sprague-Dawley rat adrenals assessed per gram of tissue at 1 MBq, iv after 0.25 hrs; assay type: ADME, organism-based, Adrenal tissue; conditions: in vivo; how it was run: as §1
[29] = tested on: Heart; assay: Biodistribution in Sprague-Dawley rat heart assessed per gram of tissue at 1 MBq, iv after 0.5 hrs; assay type: ADME, organism-based; conditions: in vivo; how it was run: as §1
[30] = tested on: Heart; assay: Biodistribution in Sprague-Dawley rat heart assessed per gram of tissue at 1 MBq, iv after 0.25 hrs; assay type: ADME, organism-based; conditions: in vivo; how it was run: as §1
[31] = tested on: Lung; assay: Biodistribution in Sprague-Dawley rat lungs assessed per gram of tissue at 1 MBq, iv after 1 hr; assay type: ADME, organism-based; conditions: in vivo; how it was run: as §1
[32] = tested on: Kidney; assay: Biodistribution in Sprague-Dawley rat kidney assessed per gram of tissue at 1 MBq, iv after 4 hrs; assay type: ADME, organism-based; conditions: in vivo; how it was run: as §1
[33] = tested on: Liver; assay: Biodistribution in Sprague-Dawley rat liver assessed per gram of tissue at 1 MBq, iv after 4 hrs; assay type: ADME, organism-based; conditions: in vivo; how it was run: as §1
[34] = Metabolic stability in Sprague-Dawley rat plasma assessed as drug remaining at 30 MBq after 4 hrs by Radio-HPLC analysis; assay type: ADME, cell-free; conditions: read-out: Stability; how it was run: as §2
[35] = tested on: Adrenal; assay: Biodistribution in Sprague-Dawley rat adrenals assessed per gram of tissue at 1 MBq, iv after 4 hrs; assay type: ADME, organism-based, Adrenal tissue; conditions: in vivo; how it was run: as §1
[36] = tested on: Kidney; assay: Biodistribution in Sprague-Dawley rat kidney assessed per gram of tissue at 1 MBq, iv after 0.5 hrs; assay type: ADME, organism-based; conditions: in vivo; how it was run: as §1
[37] = tested on: Blood; assay: Biodistribution in Sprague-Dawley rat blood at 1 MBq, iv after 4 hrs; assay type: ADME, organism-based; conditions: in vivo; how it was run: as §1
[38] = tested on: Blood; assay: Biodistribution in Sprague-Dawley rat blood at 1 MBq, iv after 0.25 hrs; assay type: ADME, organism-based; conditions: in vivo; how it was run: as §1
[39] = Metabolic stability in Sprague-Dawley rat plasma assessed as drug remaining at 30 MBq after 0.25 hrs by Radio-HPLC analysis; assay type: ADME, cell-free; conditions: read-out: Stability; how it was run: as §2
[40] = Lipophilicity, log p at pH 7.5; assay type: physicochemical; conditions: buffer
How it was run: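 RP-HPLC on a C18 column with methanol/0.1 M phosphate buffer pH 7.5 (60/40) at 1 mL/min. Samples were dissolved in methanol. log P7.5 was estimated by comparing retention time with that of reference compounds of known log P.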

[41] = Displacement of [3H]flumazenil from central benzodiazepine receptor in rat brain cortex membrane; assay type: cell membranes
How it was run: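 Rat brain cortex membranes (100-150 µg protein) were incubated in triplicate at 25 °C for 45 min with [3H]flumazenil (2 nM) and 7 ligand concentrations (10^-10 to 10^-5 M). Nonspecific binding was set with flumazenil 20 µM. Assays were filtered, washed with ice-cold Tris/HCl pH 7.4 and counted. Ki was derived from IC50 by Cheng-Prusoff.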

[42] = target: T1, Translocator protein (Rattus norvegicus, UniProt P16257); assay: Displacement of [3H]Ro 5-4864 from peripheral benzodiazepine receptor in rat kidney membrane; assay type: cell membranes
[43] = target: T1, Translocator protein; assay: Displacement of [3H]PK11195 from peripheral benzodiazepine receptor in rat kidney membrane; assay type: cell membranes

T1 sequence (P16257 whole entry, looked up): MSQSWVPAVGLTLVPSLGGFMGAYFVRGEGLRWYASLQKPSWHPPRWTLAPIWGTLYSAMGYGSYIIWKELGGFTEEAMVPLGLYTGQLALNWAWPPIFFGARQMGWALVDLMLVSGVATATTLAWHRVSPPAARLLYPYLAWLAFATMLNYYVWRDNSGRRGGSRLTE

Compound | Drug uptake [1] | Drug uptake [2] | Drug uptake [3] | Drug uptake [4] | Drug uptake [5] | Drug uptake [6] | remaining at 4 h [7] | Drug uptake [8] | remaining at 0.25 h [11] | Drug uptake [12] | Drug uptake [13] | Drug uptake [14] | Drug uptake [15] | Drug uptake [16] | Drug uptake [17] | Drug uptake [18] | Drug uptake [20] | Drug uptake [21] | Drug uptake [22] | Drug uptake [23] | further results
CCN(CC)C(=O)Cc1c(-c2ccc(OCC[18F])cc2)nc2ccc(Cl)cn12 | 0.63 %ID | 0.31 %ID | 0.7 % ID/g | 4.6 %ID | 2.7 %ID | 7.9 %ID | 10% | 12.1 %ID | 55% | 14.3 %ID | 7.3 %ID | 0.17 %ID | 1.9 %ID | 3.4 %ID | 0.4 % ID/g | 0.42 %ID | 0.35 %ID | 3.3 %ID | 0.23 %ID | 2.8 %ID | remaining at 4 h [9]: 40%; Kp [10]: 2; remaining at 0.25 h [19]: 80%; Drug uptake [24]: 3.9 %ID; Drug uptake [25]: 8.1 %ID; Drug uptake [26]: 0.52 %ID; Drug uptake [27]: 4.5 %ID; Drug uptake [28]: 6.7 %ID; Drug uptake [29]: 4.4 %ID; Drug uptake [30]: 4.3 %ID; Drug uptake [31]: 11.6 %ID; Drug uptake [32]: 1.3 %ID; Drug uptake [33]: 0.29 %ID; remaining at 4 h [34]: < 1%; Drug uptake [35]: 7.1 %ID; Drug uptake [36]: 3.2 %ID
CCN(CC)C(=O)Cc1c(-c2ccc(OCCC[18F])cc2)nc2ccc(Cl)cn12 | 1.08 %ID | 0.41 %ID | 2.2 % ID/g | 6.4 %ID | 3.7 %ID | 11.8 %ID | 30% | 7.7 %ID | 55% | 12.3 %ID | 9.6 %ID | 0.33 %ID | 2.5 %ID | 4.5 %ID | 0.6 % ID/g | 0.53 %ID | 0.61 %ID | 4.3 %ID | 0.43 %ID | 2.9 %ID | Drug uptake [37]: 0.1 % ID/g; Drug uptake [38]: 0.3 % ID/g; remaining at 0.25 h [39]: 10%; Drug uptake [24]: 6 %ID; Drug uptake [25]: 2.2 %ID; Drug uptake [26]: 0.79 %ID; Drug uptake [27]: 5.5 %ID; Drug uptake [28]: 8.5 %ID; Drug uptake [29]: 8.3 %ID; Drug uptake [30]: 7.8 %ID; Drug uptake [31]: 4.1 %ID; Drug uptake [32]: 1.8 %ID; Drug uptake [33]: 0.3 %ID; Drug uptake [35]: 11.4 %ID; Drug uptake [36]: 5 %ID
CCN(CC)C(=O)Cc1c(-c2ccc(OCCF)cc2)nc2ccc(Cl)cn12 |  |  |  |  |  |  |  |  |  |  |  |  |  |  |  |  |  |  |  |  | logD [40]: 2.7; Ki [41]: 790 nM; Ki [42]: 3.3 nM; Ki [43]: 5.8 nM
CCN(CC)C(=O)Cc1c(-c2ccc(OCCCF)cc2)nc2ccc(Cl)cn12 |  |  |  |  |  |  |  |  |  |  |  |  |  |  |  |  |  |  |  |  | logD [40]: 3.2; Ki [41]: 800 nM; Ki [42]: 4.2 nM; Ki [43]: 3.7 nM

From ChEMBL document CHEMBL1155010, “Synthesis and biological evaluation of substituted [18F]imidazo[1,2-a]pyridines and [18F]pyrazolo[1,5-a]pyrimidines for the study of the peripheral benzodiazepine receptor using positron emission tomography” (J Med Chem, 2008)
